Measured values taken from ChEMBL document CHEMBL1795299, “Pyrrolo[2,3-c]azepine derivatives: a new class of potent protein tyrosine phosphatase 1B inhibitors” (Bioorg Med Chem Lett, 2011).
The source made the active and inactive calls. No cut-off for these calls is given here.

What was measured:
[1] = target: T1, Tyrosine-protein phosphatase non-receptor type 1 (Homo sapiens, UniProt P18031); assay: Inhibition of human recombinant PTP1B assessed as inhibition of para-nitrophenyl phosphate to para-nitrophenol conversion by spectrophotometry
T1 sequence (P18031 whole entry): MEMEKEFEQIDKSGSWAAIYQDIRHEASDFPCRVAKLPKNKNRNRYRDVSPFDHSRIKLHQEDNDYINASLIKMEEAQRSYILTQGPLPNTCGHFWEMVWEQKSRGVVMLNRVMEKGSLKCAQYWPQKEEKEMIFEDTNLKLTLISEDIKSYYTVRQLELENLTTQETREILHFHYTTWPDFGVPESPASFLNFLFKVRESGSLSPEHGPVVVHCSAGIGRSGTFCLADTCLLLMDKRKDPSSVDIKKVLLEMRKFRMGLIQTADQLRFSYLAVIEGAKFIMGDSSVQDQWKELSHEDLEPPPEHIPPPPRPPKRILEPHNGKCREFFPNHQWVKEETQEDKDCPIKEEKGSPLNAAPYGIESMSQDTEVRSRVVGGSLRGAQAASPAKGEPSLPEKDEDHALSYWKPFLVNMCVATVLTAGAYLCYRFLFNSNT
Method in brief: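 Recombinant human GST-PTP1B, from E. coli BL21 pellets purified on a GST bead column, converts pNPP to p-nitrophenol, measured at 405 nm. Compounds were dissolved in 100% DMSO and tested over a dose series. IC50 came from a sigmoidal dose-response curve with variable slope. BPV(phen) served as the reference.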

[2] = target: T2, Tyrosine-protein phosphatase non-receptor type 1 (Homo sapiens) (UniProt P18031); assay: Inhibition of human recombinant PTP1B assessed as inhibition of para-nitrophenyl phosphate to para-nitrophenol conversion at 100 uM by spectrophotometry
T2 sequence (whole entry): T1 sequence (P18031 whole entry)
Method in brief: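 GST-tagged human PTP1B, expressed in E. coli BL21 and purified on GST beads, hydrolyses pNPP to p-nitrophenol, read as absorbance at 405 nm. Compounds were dissolved in 100% DMSO, and the inhibitory rate was recorded. BPV(phen) served as the reference.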

Structure (SMILES)	IC50 [1] [µM]	inhibition [2]
O=C1c2c(ccn2Cc2ccccc2)/C(=N/O)CCN1Cc1ccccc1		inactive
COc1ccc(-n2ccc3c2C(=O)NCCC3=O)cc1		inactive
O=C1CCNC(=O)c2c1ccn2-c1ccc(C(F)(F)F)cc1		inactive
O=C1CCNC(=O)c2[nH]ccc21		Active
O=C1NCCC(O)c2ccn(Cc3ccc(-c4ccccc4)cc3)c21 (centres undefined)		inactive
O=C1CCNC(=O)c2c1ccn2-c1ccccc1		inactive
O=C1CCNC(=O)c2c1ccn2Cc1ccccc1		inactive
NC(=O)c1ccccc1-c1ccc(Cn2ccc3c2C(=O)NCCC3=O)cc1		inactive
O=C1NCCC(O)c2ccn(Cc3ccccc3)c21 (centres undefined)		inactive
N#Cc1ccccc1-c1ccc(Cn2ccc3c2C(=O)NCCC3=O)cc1		inactive
CCc1ccc(-n2ccc3c2C(=O)NCCC3=O)cc1		inactive
O=C1CCN(Cc2ccccc2)C(=O)c2c1ccn2Cc1ccccc1		inactive
O=C1NCC=Cc2ccn(Cc3ccccc3)c21		inactive
O=C1CCNC(=O)c2c1ccn2-c1ccc(-c2ccccc2)cc1		inactive
CC(=O)c1ccc(-n2ccc3c2C(=O)NCCC3=O)cc1		inactive

Continued, values first:

IC50 [1] [µM]	inhibition [2]	Structure (SMILES)
13.9	Active	COc1ccc(-c2ccc(Cn3c4c(c5ccccc53)C(=O)CCNC4=O)cc2)cc1
16.4	Active	CCCCOc1ccc(-c2ccc(Cn3ccc4c3C(=O)NCCC4=O)cc2)cc1
	Active	Cc1ccc(-c2ccc(Cn3ccc4c3C(=O)NCCC4=O)cc2)cc1
	inactive	O=C1CCNC(=O)c2c1ccn2Cc1ccc(-c2cccc(O)c2)cc1
	inactive	Nc1cccc(-c2ccc(Cn3ccc4c3C(=O)NCCC4=O)cc2)c1
	Active	COc1ccc(-c2ccc(Cn3ccc4c3C(=O)NCCC4=O)cc2)cc1
	Active	CCCOc1ccc(-c2ccc(Cn3ccc4c3C(=O)NCCC4=O)cc2)cc1
	Active	O=C1CCNC(=O)c2c1ccn2Cc1ccc(-c2ccc(O)cc2)cc1
14.9	Active	COc1ccc(-c2ccc(Cn3ccc4c3C(=O)NCC/C4=N\Nc3ccccn3)cc2)cc1
	inactive	O=C1CCNC(=O)c2c1ccn2Cc1ccc(-c2ccccc2)cc1
	Active	COc1ccc(-c2ccc(Cn3ccc4c3C(=O)N(C)CCC4=O)cc2)cc1
